High-throughput results deposited in PubChem BioAssay by several laboratories.
FID counter: compounds displacing fluorescent DNA intercalator, primary screen, artefact control for HCV NS3 helicase inhibitor project, biochemical, FID fluorescence. DNA fluorescent intercalator displacement. inhibition, % at 7.9 µM. 290,000 tested, 0.17% active; in the data active = inhibition above about 37%;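 also: 0% = vehicle and 100% = reference compound; higher means more ethidium bromide displaced from hairpin DNA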
HSF-1 act: HSF-1 activators, primary screen, NIH3T3-HGL cells, MG132 stress, luminescence, single point | NIH3T3-HGL HSF-1 luciferase reporter, 8 h; 100% = twice DMSO control signal | activation, % at 9 µM | 300,000 tested, 1.7% active;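 active = mean replicate activation of at least 50% with a set share of replicates each reaching 50%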;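 also: 0% = median of the neutral control wells and 100% = twice that signal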
HSF1 inhib: HSF1 inhibitors in luciferase reporter cells, primary screen, cell-based, NIH3T3, luminescence. NIH3T3-HGL HSE-luciferase, MG132-induced, luminescence 8 h; stronger effect = lower value. activity change, negative = inhibition, % at 7.5 µM (by protocol). 300,000 tested, 0.77% active;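 active = more than half of replicate wells show activity change below -50%, luminescence cut by over half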;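 also: luciferase reports HSF-1 transcriptional activity via heat shock element; 0% = median of DMSO wells and -100% = zero luminescence signal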
core dimer inh: inhibitors of HCV core protein dimerization, primary screen, biochemical, TR-FRET, high-throughput | AID 1899, 2009 | 300,000 tested, 0.33% active | inhibition, % at 5 µM | TR-FRET GST/Flag-core106 dimerization, 1536-well;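 active = inhibition above the mean of all tested compounds plus 3 SD, set per screening campaign, cut at about 45% in these data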
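test system = GST/Flag-tagged HCV core106 proteins | probe or stimulus = Eu donor and XL665 acceptor anti-tag antibodies | times = compound-protein-antibody incubation 4 h at 22.5 °C | signal = TR-FRET, excitation 340 nm, emission 617 and 671 nm | measure = percent inhibition of core106 dimerization signal | controls = wells lacking GST-core106 and wells with excess unlabelled core106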
HSP90 refold inh: HSP90 inhibitors, primary screen, cell lysate, luminescence | Heat shock protein HSP 90 (rabbit reticulocyte lysate; luciferase refolding) | 290,000 tested, 0.91% active | AID 1789, 2009 | inhibition, % at 5.6 µM | Rabbit reticulocyte lysate, luciferase refolding luminescence, 3 h;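 active = inhibition above the screen-wide mean plus 3 SD, computed separately per campaign, cut at about 16% in these data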;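 also: 0% = DMSO wells and 100% = 60 µM geldanamycin wells; inhibitors lower the luminescence because luciferase stays unfolded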
NS3 helicase inh: inhibitors of HCV NS3 helicase, primary screen, biochemical, Cy5 molecular beacon fluorescence. AID 1800, 2009. inhibition, % at 10.9 µM. NS3 helicase DNA unwinding. 290,000 tested, 0.56% active;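 active = inhibition above the mean of all tested compounds plus 3 SD, set per campaign, cut at about 35% in these data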;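 also: 0% = DMSO wells and 100% = thioflavine S control wells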
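Control set: DMSO versus 110 µM thioflavine S; Material: NS3 helicase fragment of HCV; Measured by: Cy5 fluorescence at 0 and 60 min, beacon hairpin quenching; Read-out basis: percent inhibition from t60/t0 fluorescence ratio; Times: reaction time 60 min, 25 °C; Repeats: single replicate; Compound dosing: single dose, 10.9 µM nominal final, DMSO 0.8% final.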
Active calls of the source: *; / = no result shown. This is a sample that favours compounds with a hit; in the whole collection about 3.9% have one here.

SMILES	FID counter	HSF-1 act	HSF1 inhib	core dimer inh	HSP90 refold inh	NS3 helicase inh
CCCCOc1ccc(NC(=O)c2cc(F)c(F)cc2Cl)cc1	-2	9	8	5	-2	27
COc1cccc(-c2csc3nnc(SCC(=O)c4ccc(NC(C)=O)cc4)n23)c1	-4	/	/	6	0	2
COc1cc(/C=C/c2nc3ccccc3s2)cc(OC)c1O	-13	32	0	-4	5	13
CCN(CC)C(=O)CSc1nc2c(sc(=S)n2-c2ccccc2)c(=O)n1Cc1ccco1	-25	67*	43	5	-2	4
O=C(CSc1nccn1Cc1ccco1)Nc1ccc(F)cc1	-5	11	-1	-14	-2	1
CCNc1nc(NCC)n2c(SCC(=O)Nc3ccccc3)nnc2n1	-14	11	-3	-1	-4	7
CCCc1[nH]nc2c1C(c1ccc(OC)cc1OC)C(C#N)=C(N)O2 (centres undefined)	-6	63*	23	0	0	-6
COc1ccc(CNCCC(c2ccc(F)cc2)c2ccc(OC(C)C)cc2)cc1OC (centres undefined)	38*	-6	-9	-2	12	-75
C#C[C@]1(O)CC[C@H]2[C@@H]3CCc4cc(OC5CCCC5)ccc4[C@H]3CC[C@@]21C	-14	1	6	13	3	1
COc1ccc(CN2C3CCC2CC(NC(=O)c2cccc(F)c2)C3)cc1 (centres undefined)	1	-1	-5	2	-2	-7
COc1ccccc1C(=O)Nc1ccc2c(c1)CN(Cc1cnc(C)s1)CC2	-3	-32	-12	-3	3	-4
COCCn1nnnc1C(c1ccccc1OC)N1CCc2ccccc2C1 (centres undefined)	-19	95*	50	-3	3	-4
COc1cccc(COC(=O)Nc2ccccc2F)c1	-8	74*	45	1	6	-13
CCOc1ccc(Nc2nc3ccccc3n2C)cc1	/	72*	30	-2	/	/
O=C(Cc1ccc(F)cc1)Nc1nnc(SCC(=O)N2CCCCC2)s1	-6	7	1	-1	-3	5
CC(C)c1ccc(-c2nn(-c3ccccc3)cc2C2C(C#N)=C(N)OC3=C2C(=O)CC(C)(C)C3)cc1 (centres undefined)	-29	22	22	48*	1	31
Cc1ccc(C(=O)N/N=C\c2ccc([N+](=O)[O-])s2)cn1	4	-6	-4	-6	0	6
COc1ccc(-c2nnc(SCc3ccccc3F)o2)cc1OC	-19	15	20	3	0	2
O=C(c1cc(COc2ccc(F)cc2Cl)on1)N1CCCCCC1	-38	60*	46	10	-1	-5
Oc1ccc2ccccc2c1CN1CCN(C/C=C/c2ccccc2)CC1	11	185*	128	1	-1	-66
COc1cc(CCCN2CCNC[C@@H]2Cc2ccc(O)cc2)cc(OC)c1OC	/	-66	-55*	10	/	/
Cc1c(NC(=O)c2cnn3c2NC(c2ccco2)CC3C(F)(F)F)c(=O)n(-c2ccccc2)n1C (centres undefined)	-20	/	/	3	0	0
CCOC(=O)C1=C(CSc2nc(-c3ccccc3)ccc2C#N)OC(N)=C(C#N)C1c1cccnc1 (centres undefined)	-25	0	-1	26	0	6
COc1ccc(C(OCC(O)CNCCc2ccccc2)c2ccc(OC)cc2)cc1 (centres undefined)	41*	6	7	/	5	-39
COc1ccc(C2Nc3cccc4cccc(c34)N2)cc1	3	-6	4	-26	7	6
SMILES	FID counter	HSF-1 act	HSF1 inhib	core dimer inh	HSP90 refold inh	NS3 helicase inh
CC1CC(=O)Nc2cc([N+](=O)[O-])ccc2N1 (centres undefined)	-4	-92	-89*	-5	4	2
CCOC(=O)c1cnc2c(C)c(Cl)ccc2c1Nc1ccc(S(=O)(=O)Nc2ncccn2)cc1	-1	-4	9	3	4	0
Cc1ccc(-n2c(SCC(=O)Nc3cc(S(=O)(=O)N4CCOCC4)ccc3Cl)nc3ccccc3c2=O)cc1	0	73*	29	23	-5	0
COC(=O)c1ccc(/C=C(\C#N)c2nc3ccccc3s2)cc1	-1	22	10	-3	4	7
COc1ccccc1N1CCN(C(=O)C(CC(C)C)NC(=O)C2CCCCC2)CC1 (centres undefined)	-44	55*	18	12	-1	-18
O=C(Nc1ccc(F)cc1)C1CCC(N2C(=O)c3ccccc3C2=O)CC1 (centres undefined)	-10	4	-17	3	1	-7
Cc1ccc(-n2ncc3c(NCc4ccc5c(c4)OCO5)ncnc32)c(C)c1	-32	-62	-55*	0	2	-6
CCOc1ccc(NCc2nc3ccccc3n2CCOc2ccccc2)cc1	-6	-61	-52*	0	2	-9
CC(=O)Oc1c(C)cc(Cl)cc1C(=O)Nc1ccc([N+](=O)[O-])cc1Cl	10	56*	21	-1	1	4
CN(Cc1ccccc1)Cc1c(O)ccc2ccccc12	1	-5	-6	3	0	-4
COc1ccccc1NS(=O)(=O)c1ccc(Cl)c(NC(=S)NC(=O)C2CCCC2)c1	-22	12	-1	21	0	-11
COC(=O)C1=NN(C(=O)c2ccccc2)C(C)(O)C1 (centres undefined)	-6	4	-6	-1	4	5
COc1ccc(OC)c(S(=O)(=O)Nc2ccccc2O)c1	/	90*	67	-3	/	/
CCOC(=O)CC(Nc1nc(N2CCOCC2)nc(N2CCOCC2)n1)c1ccccc1Cl (centres undefined)	-17	11	2	3	4	-5
Cc1ccc(OCC(=O)N2CCCCC2)c(Br)c1	-16	17	13	-1	0	-6
CCCCCCSc1cc(-c2nc3ccc(C)cn3c2NCc2ccccc2)ccc1OC	/	2	4	6	/	/
COc1ccc(CCNC(=O)[C@H](CC(C)C)NC(=O)N2CCn3c2nc2ccccc23)cc1OC	-56	56*	27	-9	1	4
Cc1ccc(S(=O)(=O)NC(=O)Nc2ccc(C)cc2C)cc1	-5	22	-4	/	0	7
CCc1c(C(=O)N/N=C/c2ccc(OCc3ccc(F)cc3)c(OC)c2)nnn1-c1nonc1N	-12	57*	34	22	6	-29
CCCC(=O)N1CCN(c2ccc(NC(=O)c3cccs3)cc2)CC1	-13	53*	30	1	-6	-1
